Wnt bcat act = Wnt/beta-catenin pathway activation; Wnt/beta-catenin reporter cell assay, activator, plate reader; activation, % at 9.35 µM; 300,000 compounds, 1.2% hits; AID 743398; in the data active = activation above about 30%, passing the limit was not always enough; inconclusive = no clear call, values can overlap the other calls;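 also: 0% = neutral control wells and 100% = positive control wells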
SR-BI DiI inh = blocks mouse SR-BI lipid uptake from DiI-HDL. ldlA[mSR-BI] CHO cells, DiI-HDL uptake fluorescence, 3 h. inhibition, % at 12.5 µM. 320,000 compounds, 0.96% hits. AID 488896;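 active = mean replicate inhibition of at least 70% and a set share of replicates each scoring 70 or more; inconclusive = meets just one of the two criteria; inactive = fails both criteria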;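 also: 0% = median of neutral control wells and 100% = median of positive control wells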
Target sequence (Q61009 whole entry, looked up): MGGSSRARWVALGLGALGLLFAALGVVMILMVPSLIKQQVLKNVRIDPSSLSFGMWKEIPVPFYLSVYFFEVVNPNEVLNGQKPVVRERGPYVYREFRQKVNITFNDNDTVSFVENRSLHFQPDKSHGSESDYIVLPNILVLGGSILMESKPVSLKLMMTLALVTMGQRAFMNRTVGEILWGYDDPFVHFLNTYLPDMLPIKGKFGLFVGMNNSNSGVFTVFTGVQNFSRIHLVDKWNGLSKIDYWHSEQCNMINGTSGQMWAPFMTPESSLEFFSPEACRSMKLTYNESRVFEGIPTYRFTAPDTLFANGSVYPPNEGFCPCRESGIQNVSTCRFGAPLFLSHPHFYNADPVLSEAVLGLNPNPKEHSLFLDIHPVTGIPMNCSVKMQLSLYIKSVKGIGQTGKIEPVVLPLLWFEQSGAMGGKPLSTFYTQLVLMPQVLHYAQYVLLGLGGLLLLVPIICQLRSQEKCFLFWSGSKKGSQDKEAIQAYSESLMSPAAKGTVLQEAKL
MITF TRPM1 HTS = increases MITF-driven TRPM1 promoter luciferase signal; SK-MEL-5 TRPM1-promoter luciferase, 24 h; % of positive control, neutral wells = 0; activation, % at 12.5 µM; 300,000 compounds, 0.75% hits; AID 588334;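 active = mean activation of at least 80% with every replicate also reaching 80%; inconclusive = mean reaches 80% but some replicate falls short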;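 also: 0% = neutral control wells and 100% = parthenolide positive control wells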
HSF-1 act = increases HSF-1 driven luciferase reporter signal; NIH3T3-HGL HSF-1 luciferase reporter, MG132, 8 h; 100% = twice DMSO control signal; activation, % at 9 µM; 300,000 compounds, 1.7% hits; AID 504408;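 active = mean replicate activation of at least 50% with a set share of replicates each reaching 50%; inconclusive = only one of those two conditions met; inactive = mean below 50% and too few replicates reaching it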;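 also: 0% = median of the neutral control wells and 100% = twice that signal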
SR-BI uptake up = enhances SR-BI lipid uptake from DiI-HDL. CHO ldlA[mSR-BI] cells, DiI-HDL uptake fluorescence, 3 h; 100 = double the neutral-control signal. 320,000 compounds, 0.096% hits. AID 504775. activation, % at 12.5 µM;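 active = mean replicate activation of at least 60% and every replicate at or above 60%; inconclusive = mean or all-replicate condition met, but not both; inactive = mean below 60% and not all replicates reaching 60%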;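 also: 0% = median plate neutral-control signal and 100% = twice that signal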
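Material: SR-BI-overexpressing, LDLR-lacking CHO cells; schedule: compound exposure 3 h, 37 °C; reagent: DiI-labelled HDL at 10 µg/mL final; technique: bottom-read fluorescence, 550/595 nm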
Active calls of the source: *. This is a sample that favours compounds with a hit; in the whole collection about 3.6% have one here.

What do the screens show for `CCCCCCCN(c1ccccc1)[C@@H]1C[C@H]2CCCC(=O)N3CC[C@@H](C1)[C@@H]23`?
Wnt bcat act: -21; SR-BI DiI inh: 25; MITF TRPM1 HTS: -15; SR-BI uptake up: -25

What do the screens show for `CC1=C(C(=O)Nc2ccccn2)C(c2ccc(Br)cc2)NC(=S)N1` (configuration not stated)?
SR-BI DiI inh: 16; MITF TRPM1 HTS: 57; HSF-1 act: 39; SR-BI uptake up: -16

Results for COc1ccc(C(=O)/C=C(\C)Nc2ccc3c(c2)OCO3)cc1 ?
Wnt bcat act: inconclusive; SR-BI DiI inh: -1; HSF-1 act: 39; SR-BI uptake up: 1

What do the screens show for `Cc1csc(NC(=O)c2cnc3ccccc3n2)n1`?
Wnt bcat act: 14; SR-BI DiI inh: 6; MITF TRPM1 HTS: -5; HSF-1 act: -1; SR-BI uptake up: -6

How did Cc1ccc2nc(Cc3ccc(N)cc3)[nH]c2c1 do in these assays?
Wnt bcat act: 39*; SR-BI DiI inh: 6; MITF TRPM1 HTS: 16; HSF-1 act: 7; SR-BI uptake up: -6

What do the screens show for `O=C(Nc1cccc(NC(=O)c2ccccc2Cl)c1)c1ccc([N+](=O)[O-])o1`?
Wnt bcat act: -13; SR-BI DiI inh: 59; MITF TRPM1 HTS: -77; HSF-1 act: 97*; SR-BI uptake up: -59

How did COc1ccc(NC(=S)N2CCc3ccccc3C2)cc1 do in these assays?
Wnt bcat act: 9; SR-BI DiI inh: -7; MITF TRPM1 HTS: 2; HSF-1 act: 61*; SR-BI uptake up: 7

Results for Cc1cc(C(=O)Nc2ccc3c(c2)OCO3)no1 ?
Wnt bcat act: 22; SR-BI DiI inh: 25; MITF TRPM1 HTS: 106*; HSF-1 act: 28; SR-BI uptake up: -25

Results for CCOc1ccc(NC2=CC(=O)C(=O)c3ccccc32)cc1 ?
Wnt bcat act: 15; SR-BI DiI inh: 21; MITF TRPM1 HTS: -102; HSF-1 act: -25; SR-BI uptake up: -21

How did CCOc1ccc(/C=C/C(=O)OCC(=O)NCCc2ccc(OCC)c(OCC)c2)cc1OC do in these assays?
Wnt bcat act: -1; SR-BI DiI inh: 73*; MITF TRPM1 HTS: 10; HSF-1 act: -3; SR-BI uptake up: -73

What do the screens show for `COc1ccccc1OCC(=O)N/N=C/C=C/c1ccc([N+](=O)[O-])o1`?
Wnt bcat act: 69*; SR-BI DiI inh: -1; MITF TRPM1 HTS: -75; HSF-1 act: 28; SR-BI uptake up: 1

What do the screens show for `CC1=Nc2ccccc2N=C(NC(=O)c2ccccc2)C1c1ccc(Cl)cc1` (configuration not stated)?
Wnt bcat act: -3; SR-BI DiI inh: -4; MITF TRPM1 HTS: -6; HSF-1 act: 6; SR-BI uptake up: 4

What do the screens show for `CN=c1scc(-c2ccc(F)cc2)n1/N=C/c1ccc(O)c(O)c1`?
Wnt bcat act: -8; SR-BI DiI inh: 78*; MITF TRPM1 HTS: -68; SR-BI uptake up: -78

How did CC(C)(CCO)NC(=S)NC1CC2C=CC1C2 (configuration not stated) do in these assays?
Wnt bcat act: 10; SR-BI DiI inh: -10; MITF TRPM1 HTS: -12; HSF-1 act: -3; SR-BI uptake up: 10

How did CC(C)(C)n1nc(C2CC2)c(Br)c1NC(=O)c1ccccc1Cl do in these assays?
Wnt bcat act: -3

Results for CN1\C(=C/C=C/C=C/C=[N+](C)C)C(C)(C)c2ccccc21 ?
Wnt bcat act: -4; SR-BI DiI inh: -182; MITF TRPM1 HTS: -57; HSF-1 act: -38; SR-BI uptake up: 182*

Results for Cc1nc(S(=O)(=O)c2ccc(Cl)cc2)c(NCc2ccccc2)o1 ?
Wnt bcat act: -6; SR-BI DiI inh: -10; MITF TRPM1 HTS: 1; HSF-1 act: 64*; SR-BI uptake up: 10

What do the screens show for `Oc1ccc(Br)cc1/C=N/N1CCCCC1`?
Wnt bcat act: 3; SR-BI DiI inh: 15; MITF TRPM1 HTS: 110*; HSF-1 act: 24; SR-BI uptake up: -15

Results for O=C(/C=C/c1ccccc1)Nc1ccc(CN2CCOCC2)cc1 ?
Wnt bcat act: 12; SR-BI DiI inh: 11; MITF TRPM1 HTS: 69; HSF-1 act: 25; SR-BI uptake up: -11

Results for CSc1ccc(C(=O)/C=C/c2ccc(N)cc2)cc1 ?
Wnt bcat act: 67*; SR-BI DiI inh: 16; MITF TRPM1 HTS: 64; HSF-1 act: -7; SR-BI uptake up: -16

What do the screens show for `C/C(=N/OCO/N=C(\C)c1ccccc1)c1ccccc1`?
Wnt bcat act: 3; SR-BI DiI inh: 5; MITF TRPM1 HTS: -8; HSF-1 act: -9; SR-BI uptake up: -5

Results for Cc1ccccc1C(=O)Nc1ccccc1 ?
SR-BI DiI inh: -4; MITF TRPM1 HTS: 48; HSF-1 act: 1; SR-BI uptake up: 4

Results for O=C(CSc1nnc(SCc2ccc(Cl)cc2)s1)N/N=C/c1c(Cl)cccc1Cl ?
SR-BI DiI inh: 45; MITF TRPM1 HTS: 22; HSF-1 act: 60*; SR-BI uptake up: -45

How did CCc1ccc(NC(=O)CSc2nc3cc(C(=O)OC)ccc3c(=O)n2Cc2ccco2)cc1 do in these assays?
Wnt bcat act: -2; SR-BI DiI inh: -30; HSF-1 act: -12; SR-BI uptake up: 30

What do the screens show for `COc1ccc(-c2cc3cccc(OC)c3oc2=O)cc1`?
Wnt bcat act: inconclusive; SR-BI DiI inh: 22; MITF TRPM1 HTS: 35; HSF-1 act: 26; SR-BI uptake up: -22

What do the screens show for `Cc1ccc(NC(=O)/C=C/c2ccc3c(c2)OCO3)nc1`?
Wnt bcat act: 30*; SR-BI DiI inh: -23; MITF TRPM1 HTS: inconclusive; HSF-1 act: 48; SR-BI uptake up: 23

How did O=C(COC(=O)c1ccco1)c1ccc(Cl)cc1 do in these assays?
Wnt bcat act: 1; MITF TRPM1 HTS: 19; HSF-1 act: 5

How did COCCNC(=S)N/N=C1\CC(C)CC(C)(C)C1 (configuration not stated) do in these assays?
Wnt bcat act: 34*; SR-BI DiI inh: 6; MITF TRPM1 HTS: 2; HSF-1 act: 3; SR-BI uptake up: -6

How did Cc1cccc(S(=O)(=O)c2c(N)n(Cc3ccco3)c3nc4ccccc4nc23)c1 do in these assays?
SR-BI DiI inh: -28; HSF-1 act: 28; SR-BI uptake up: 28

Results for Cc1cc(C)c(C)c(S(=O)(=O)N2CCC(C(=O)NNC(=O)c3ccccc3O)CC2)c1C ?
Wnt bcat act: -6; SR-BI DiI inh: 119*; MITF TRPM1 HTS: -8; HSF-1 act: 2; SR-BI uptake up: -119

What do the screens show for `Cc1ccccc1-n1nc(CSc2nc3ccccc3[nH]2)c(-c2ccccc2)c1N`?
Wnt bcat act: 0; SR-BI DiI inh: 13; MITF TRPM1 HTS: -12; HSF-1 act: 60*; SR-BI uptake up: -13

What do the screens show for `COCCCn1c(C(=O)NC2CCCCC2C)cc2c(=O)n3cccc(C)c3nc21` (configuration not stated)?
Wnt bcat act: -3; SR-BI DiI inh: -18; MITF TRPM1 HTS: -3; HSF-1 act: 71*; SR-BI uptake up: 18

What do the screens show for `COc1ccc(Nc2ncnc3sc(-c4ccccc4)cc23)cc1OC`?
Wnt bcat act: 4; SR-BI DiI inh: 93*; MITF TRPM1 HTS: -3; HSF-1 act: -1; SR-BI uptake up: -93

How did CCn1c(SCC(=O)c2ccc(Cl)cc2)nnc1-c1cccs1 do in these assays?
Wnt bcat act: -1; SR-BI DiI inh: 1; HSF-1 act: -7; SR-BI uptake up: -1
